Assay results from different studies.
Lines come from different studies, so protocols differ.
Target: Wee1-like protein kinase (WEE1, Homo sapiens, UniProt P30291)

With `O=C(c1ccc(Nc2ncc(Cl)c(-c3cc4ccccc4s3)n2)cc1)N1CCC(N2CCCC2)CC1` the remaining binding was 11% (binding, competition with immobilised ligand; 1 µM).
With `CN(C)c1ncc(F)c(-c2cnn3ncccc23)n1` the remaining binding was 100% (binding; 1 µM).
For `COc1cnc(Nc2cccc(S(N)(=O)=O)c2)nc1N1CCN(c2ccccc2)CC1`, the remaining binding was 100% (binding, competition with immobilised ligand; 1 µM).
`CN(CCCC(F)(F)F)c1nccc(-c2cnn3ncccc23)n1` gave a remaining binding of 100% (binding; 1 µM).
The remaining binding of `O=C(c1ccc(Nc2ncc(Cl)c(-c3ccc(Cl)s3)n2)cc1)N1CCC(N2CCCC2)CC1` is reported as 11% (binding, competition with immobilised ligand; 1 µM).
The remaining binding of `C[C@@H](c1ccc(-n2cnc3c(N)ncnc32)cc1)N1CCc2nn(C)c(Cc3ccccc3)c2C1=O` is reported as 85% (binding, competition with immobilised ligand; 0.1 µM).
`COc1cnc(Nc2cccc(S(N)(=O)=O)c2)nc1N1CCN(c2ccccc2)C(=O)C1` has a remaining binding of 98% (binding, competition with immobilised ligand; 1 µM).
The remaining binding of `CN(c1ccnc(CNc2nc(Nc3ccc4c(c3)CC(=O)N4)ncc2C(F)(F)F)n1)S(C)(=O)=O` is reported as 13% (cell-free assay, competition with immobilised ligand; 1 µM).
`N[C@H]1CCN(c2nccc(-c3cnn4ncccc34)n2)C1` has a remaining binding of 68% (binding; 1 µM).
For `O=C(O)[C@@H]1[C@@H](Cn2nnc3ccccc3c2=O)CC[C@H]1C(=O)c1ccc(OCCC2CCOCC2)cc1`, the remaining binding was 93% (cell-free assay, competition with immobilised ligand; 1 µM).
The remaining binding of `Cc1cnc(Nc2ccc(C(=O)N3CCC(N4CCCC4)CC3)cc2)nc1-c1cc2ccccc2s1` is reported as 4.2% (binding, competition with immobilised ligand; 1 µM).
`Cc1nccc(COC(=O)N2C[C@@H]3[C@@H](CNC(=O)c4ccc5[nH]nnc5c4)[C@@H]3C2)n1` gave a remaining binding of 100% (cell-free assay, competition with immobilised ligand; 1 µM).
The remaining binding of `C[C@@H]1CCN(c2nccc(-c3cnn4ncccc34)n2)C1` is reported as 100% (binding; 1 µM).
The remaining binding of `FC(F)(F)Oc1cccc(-c2cnc3ccc(-c4ccncc4)nn23)c1` is reported as 90% (binding, competition with immobilised ligand; 5 µM).
For `FC(F)(F)c1ccc2c(c1)nc(-c1cccnc1)n2C1CC1`, the remaining binding was 93% (cell-free assay, competition with immobilised ligand; 1 µM).
`CC1CCCN1c1nccc(-c2cnn3ncccc23)n1` (stereo not shown) gave a remaining binding of 100% (binding; 1 µM).
The remaining binding of `CCC(=O)N[C@H]1CC[C@@H](C(=O)N(C)c2ccc(-c3nc4ccccc4o3)cc2)C1` is reported as 100% (cell-free assay, competition with immobilised ligand; 1 µM).
With `Cc1cnn2ncc(-c3ccnc(N(C)C)n3)c2c1` the remaining binding was 100% (binding; 1 µM).
`CO[C@@H](C)c1c(Nc2ccc([C@@H](N(C)C(=O)C3CCS(=O)(=O)CC3)C(F)(F)F)cc2)cnc2cc(Cl)nn12` has a remaining binding of 92% (cell-free assay, competition with immobilised ligand; 1 µM).
`c1cnn2ncc(-c3ccnc(N4CCC45COC5)n3)c2c1` has a remaining binding of 92% (binding; 1 µM).
For `CN1CCN(c2cnc3c(C4CCN(C(=O)c5ccc(OC(F)(F)F)cc5N)CC4)ncnc3c2)CC1`, the remaining binding was 96% (cell-free assay, competition with immobilised ligand; 1 µM).
`O=C(NCC1CCOCC1)c1n[nH]cc1NC(=O)c1c(F)cccc1F` has a remaining binding of 97% (binding, competition with immobilised ligand; 1 µM).
